We go through two molecules from ChEMBL document CHEMBL4765378, “Discovery of simplified benzazole fragments derived from the marine benzosceptrin B as necroptosis inhibitors involving the receptor interacting protein Kinase-1” (Eur J Med Chem, 2020).

The target of data set [1] is T1, Receptor-interacting serine/threonine-protein kinase 1 (Homo sapiens) (UniProt Q13546).
T1 sequence (whole entry): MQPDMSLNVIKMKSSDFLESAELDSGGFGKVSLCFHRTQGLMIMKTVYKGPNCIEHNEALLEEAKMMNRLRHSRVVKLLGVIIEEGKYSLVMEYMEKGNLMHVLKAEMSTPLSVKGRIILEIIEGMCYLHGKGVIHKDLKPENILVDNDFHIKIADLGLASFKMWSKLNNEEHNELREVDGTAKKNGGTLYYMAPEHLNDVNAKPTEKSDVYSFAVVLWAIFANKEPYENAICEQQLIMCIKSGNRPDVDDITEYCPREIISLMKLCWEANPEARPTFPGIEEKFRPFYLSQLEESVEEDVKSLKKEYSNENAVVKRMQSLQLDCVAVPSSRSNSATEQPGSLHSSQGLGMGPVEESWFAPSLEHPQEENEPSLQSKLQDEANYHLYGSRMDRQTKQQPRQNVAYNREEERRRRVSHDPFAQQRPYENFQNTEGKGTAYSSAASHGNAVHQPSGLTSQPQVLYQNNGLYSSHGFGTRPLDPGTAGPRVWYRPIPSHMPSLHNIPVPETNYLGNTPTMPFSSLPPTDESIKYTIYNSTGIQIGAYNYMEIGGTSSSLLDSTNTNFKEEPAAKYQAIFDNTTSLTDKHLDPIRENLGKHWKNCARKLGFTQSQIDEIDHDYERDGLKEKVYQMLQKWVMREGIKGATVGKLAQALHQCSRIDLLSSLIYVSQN
The data set can be described thus: Inhibition of RIPK1 in human FADD-deficient Jurkat I 2.1 cells assessed as protection against TNFalpha-induced necroptosis by measuring remaining viable cells at 10 uM measured after 24 hrs by MTS assay relative to TNFalpha. In kind it is cell-based. In outline:
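FADD-deficient Jurkat cells co-treated 24 h with 10 ng/ml human recombinant TNF-α and 10 μM compound; MTS viability normalized to DMSO control (100%); protection delta = viability with TNF-α plus compound minus viability with TNF-α alone (negative if toxic); n = 3.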
(In general: Tetrazolium assays rely on reduction of a dye to a coloured formazan, in cell work by metabolically active cells.)

Data set [2] deals with T2, Receptor-interacting serine/threonine-protein kinase 1 (Homo sapiens, UniProt Q13546).
T2 sequence (Q13546 whole entry): T1 sequence (whole entry)
The data set can be described thus: (§1) Inhibition of recombinant human RIPK1 kinase domain (8 to 322 residues) using myelin basic protein as substrate measured after 120 mins by [gamma-32P]ATP based scintillation counting method.

The target in data set [3] is T1, Receptor-interacting serine/threonine-protein kinase 1 (Homo sapiens). The data set is described as §1.
Data set [4] addresses Aurora kinase B (Homo sapiens, UniProt Q96GD4). Nature of the data set: Inhibition of recombinant human AURKB expressed in baculovirus infected Sf9 insect cells using myelin basic protein as substrate by ADP-Glo assay.
Data set [5] addresses Casein kinase I isoform epsilon (Homo sapiens, UniProt P49674). Nature of the data set: Inhibition of recombinant human CK1epsilon expressed in baculovirus infected Sf9 insect cells using RRKHAAIGSpAYSITA as substrate by ADP-glo assay.
For data set [6], the system named is TERT-RPE1. The data set can be described thus: Cytotoxicity against human TERT-RPE1 cells assessed as increase in LDH release at 0.01 to 50 uM measured after 24 hrs by CyQUANT reagent based assay. In kind it is cell-based. As to conditions: tert-rpe1, 24 h, dose 0.01-50 µM. In outline:
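hTERT RPE-1 cells (DMEM-F12-Glutamax, 10% FCS, 37 °C, 5% CO2) exposed 24 h to compound from 0.01 to 50 μM; viability measured.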

Data set [7] has as its target Serine/threonine-protein kinase pim-1 (Homo sapiens, UniProt P11309). The data set can be described thus: Inhibition of recombinant human PIM1 expressed in bacterial expression system using histone H1 as substrate by ADP-glo assay. On the technique in general: In ADP-Glo the light output rises with the ADP produced.
The target in data set [8] is Dual specificity tyrosine-phosphorylation-regulated kinase 1A (Rattus norvegicus, UniProt Q63470). The data set can be described thus: Inhibition of recombinant rat DYRK1A kinase domain (1 to 499 residues) expressed in bacterial expression system using KKISGRLSPIMTEQ as substrate by ADP-glo assay.
Data set [9] has as its target CDK2/Cyclin A2 (Homo sapiens, UniProt P24941). The data set can be described thus: Inhibition of human CDK2/cyclin A using histone H1 as substrate by ADP-glo assay. In kind it is protein-complex assay.
Data set [10] deals with Receptor-interacting serine/threonine-protein kinase 3 (Homo sapiens, UniProt Q9Y572). The data set can be described thus: Inhibition of recombinant human RIPK3 expressed in baculovirus infected Sf9 insect cells using myelin basic protein as substrate by ADP-Glo assay.
The target of data set [11] is Dual specificity protein kinase CLK1 (Mus musculus, UniProt P22518). The data set can be described thus: Inhibition of mouse recombinant CLK1 expressed in bacterial expression system using GRSRSRSRSRSR as substrate by ADP-glo assay.
Data set [12] concerns the target Tyrosine-protein kinase ABL1 (Homo sapiens, UniProt P00519). The data set can be described thus: Inhibition of recombinant human ABL1 (118 to 535 residues) expressed in baculovirus infected Sf9 insect cells using EAIYAAPFAKKK as substrate by ADP-glo assay.
The target in data set [13] is Cyclin-dependent kinase 5/CDK5 activator 1 (Homo sapiens, UniProt Q00535). Nature of the data set: Inhibition of human recombinant CDK5/p25 expressed in bacterial expression using histone H1 as substrate by ADP-glo assay.
For data set [14], the target named is CDK9/cyclin T1 (Homo sapiens, UniProt P50750). Nature of the data set: Inhibition of human recombinant CDK9/cyclin T expressed in baculovirus infected Sf9 insect cells using YSPTSPSYSPTSPSYSPTSPSKKKK as substrate by ADP-glo assay.
For data set [15], the target named is T1, Receptor-interacting serine/threonine-protein kinase 1 (Homo sapiens). The data set can be described thus: Inhibition of RIPK1 in human FADD-deficient Jurkat I 2.1 cells assessed as protection against TNFalpha-induced necroptosis measured after 24 hrs by MTS assay.
The nature of data set [16]: Cytotoxicity against human FADD-deficient Jurkat I 2.1 cells assessed as reduction in cell viability at 10 uM measured after 24 hrs by MTS assay. To be noted: jurkat i 2.1, 24 h. In kind it is cell-based.

Chain of CDK9/cyclin T1 (O60563 whole entry): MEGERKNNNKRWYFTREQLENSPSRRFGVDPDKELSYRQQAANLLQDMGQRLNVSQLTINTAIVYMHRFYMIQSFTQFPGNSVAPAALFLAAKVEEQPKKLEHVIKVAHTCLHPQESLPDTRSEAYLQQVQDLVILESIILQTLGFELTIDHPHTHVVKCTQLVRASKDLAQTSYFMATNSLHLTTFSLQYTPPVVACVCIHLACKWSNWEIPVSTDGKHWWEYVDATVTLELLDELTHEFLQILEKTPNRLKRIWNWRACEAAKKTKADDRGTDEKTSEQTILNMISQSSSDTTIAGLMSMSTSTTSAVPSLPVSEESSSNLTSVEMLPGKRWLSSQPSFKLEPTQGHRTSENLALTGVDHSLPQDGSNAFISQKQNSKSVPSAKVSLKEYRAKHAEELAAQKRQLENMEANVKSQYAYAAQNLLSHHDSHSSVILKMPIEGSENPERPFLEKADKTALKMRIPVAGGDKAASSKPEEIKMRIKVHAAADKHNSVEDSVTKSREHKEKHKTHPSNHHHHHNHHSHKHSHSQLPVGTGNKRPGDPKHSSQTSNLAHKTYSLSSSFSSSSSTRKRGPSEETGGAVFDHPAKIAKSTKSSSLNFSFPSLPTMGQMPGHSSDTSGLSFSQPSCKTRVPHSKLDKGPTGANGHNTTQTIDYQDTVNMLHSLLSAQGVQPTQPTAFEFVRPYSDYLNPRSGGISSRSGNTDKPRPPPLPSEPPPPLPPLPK
Chain of CDK9/cyclin T1 (P50750 whole entry): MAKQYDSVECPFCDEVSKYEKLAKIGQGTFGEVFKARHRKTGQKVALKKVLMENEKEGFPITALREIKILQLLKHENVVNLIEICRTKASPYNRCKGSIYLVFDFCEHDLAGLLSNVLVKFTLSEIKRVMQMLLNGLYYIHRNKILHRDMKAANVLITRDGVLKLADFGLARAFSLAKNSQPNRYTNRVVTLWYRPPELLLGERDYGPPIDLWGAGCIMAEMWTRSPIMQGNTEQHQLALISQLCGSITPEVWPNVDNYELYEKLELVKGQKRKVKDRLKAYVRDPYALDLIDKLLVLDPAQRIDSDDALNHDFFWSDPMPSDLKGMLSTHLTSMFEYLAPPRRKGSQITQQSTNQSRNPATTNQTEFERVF
Chain of Receptor-interacting serine/threonine-protein kinase 3 (Q9Y572 whole entry): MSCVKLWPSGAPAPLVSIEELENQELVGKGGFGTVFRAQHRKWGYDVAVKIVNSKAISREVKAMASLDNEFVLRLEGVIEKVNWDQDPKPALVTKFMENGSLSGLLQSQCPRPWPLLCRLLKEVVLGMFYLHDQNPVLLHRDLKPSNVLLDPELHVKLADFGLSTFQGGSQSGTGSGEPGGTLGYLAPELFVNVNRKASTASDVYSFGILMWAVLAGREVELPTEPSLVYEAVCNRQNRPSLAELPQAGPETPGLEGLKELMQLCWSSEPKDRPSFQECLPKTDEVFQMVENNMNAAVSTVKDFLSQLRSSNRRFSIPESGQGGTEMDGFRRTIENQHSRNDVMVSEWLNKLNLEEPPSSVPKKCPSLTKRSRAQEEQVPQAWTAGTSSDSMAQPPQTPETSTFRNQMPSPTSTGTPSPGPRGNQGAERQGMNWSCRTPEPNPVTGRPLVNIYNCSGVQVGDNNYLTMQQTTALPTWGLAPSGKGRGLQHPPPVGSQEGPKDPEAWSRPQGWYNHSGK
Chain of Aurora kinase B (Q96GD4 whole entry, canonical isoform): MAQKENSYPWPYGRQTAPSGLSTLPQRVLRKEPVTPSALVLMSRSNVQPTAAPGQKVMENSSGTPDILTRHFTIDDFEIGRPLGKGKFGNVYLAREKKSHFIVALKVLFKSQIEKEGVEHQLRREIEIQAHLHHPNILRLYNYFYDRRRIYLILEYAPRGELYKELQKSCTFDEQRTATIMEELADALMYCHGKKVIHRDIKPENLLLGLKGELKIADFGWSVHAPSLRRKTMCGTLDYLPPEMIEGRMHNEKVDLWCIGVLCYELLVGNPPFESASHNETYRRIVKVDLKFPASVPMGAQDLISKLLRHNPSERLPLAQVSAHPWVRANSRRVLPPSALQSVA
Chain of Casein kinase I isoform epsilon (P49674 whole entry, canonical isoform): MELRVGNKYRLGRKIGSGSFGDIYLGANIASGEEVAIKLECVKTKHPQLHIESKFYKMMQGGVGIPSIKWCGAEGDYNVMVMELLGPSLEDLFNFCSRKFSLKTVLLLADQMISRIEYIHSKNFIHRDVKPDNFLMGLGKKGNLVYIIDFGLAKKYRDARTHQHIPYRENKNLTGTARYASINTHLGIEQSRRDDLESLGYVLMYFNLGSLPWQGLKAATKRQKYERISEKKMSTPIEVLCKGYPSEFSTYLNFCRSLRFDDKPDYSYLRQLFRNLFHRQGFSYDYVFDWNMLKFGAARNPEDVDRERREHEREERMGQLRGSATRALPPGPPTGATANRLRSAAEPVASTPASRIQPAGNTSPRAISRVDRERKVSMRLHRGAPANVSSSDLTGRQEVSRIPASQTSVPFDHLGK
Chain of Cyclin-dependent kinase 5/CDK5 activator 1 (Q00535 whole entry): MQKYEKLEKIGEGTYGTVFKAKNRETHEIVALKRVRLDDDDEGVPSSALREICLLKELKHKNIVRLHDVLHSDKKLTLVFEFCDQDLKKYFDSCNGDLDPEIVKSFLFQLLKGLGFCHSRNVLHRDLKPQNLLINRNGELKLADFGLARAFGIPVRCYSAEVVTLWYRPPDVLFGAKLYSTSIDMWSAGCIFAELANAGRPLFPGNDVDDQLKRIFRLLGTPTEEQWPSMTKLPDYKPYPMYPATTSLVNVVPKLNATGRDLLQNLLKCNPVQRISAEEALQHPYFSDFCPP
Chain of Cyclin-dependent kinase 5/CDK5 activator 1 (Q15078 whole entry, further chain): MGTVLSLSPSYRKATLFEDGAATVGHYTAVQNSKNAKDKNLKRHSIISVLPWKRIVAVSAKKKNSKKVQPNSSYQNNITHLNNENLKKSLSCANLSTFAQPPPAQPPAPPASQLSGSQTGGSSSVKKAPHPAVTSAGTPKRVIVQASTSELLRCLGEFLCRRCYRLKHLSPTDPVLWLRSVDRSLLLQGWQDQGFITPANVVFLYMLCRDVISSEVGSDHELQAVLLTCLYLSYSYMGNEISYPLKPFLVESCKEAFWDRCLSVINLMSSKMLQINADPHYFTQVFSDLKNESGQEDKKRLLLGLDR
Chain of Serine/threonine-protein kinase pim-1 (P11309 whole entry, the tested form may be a part): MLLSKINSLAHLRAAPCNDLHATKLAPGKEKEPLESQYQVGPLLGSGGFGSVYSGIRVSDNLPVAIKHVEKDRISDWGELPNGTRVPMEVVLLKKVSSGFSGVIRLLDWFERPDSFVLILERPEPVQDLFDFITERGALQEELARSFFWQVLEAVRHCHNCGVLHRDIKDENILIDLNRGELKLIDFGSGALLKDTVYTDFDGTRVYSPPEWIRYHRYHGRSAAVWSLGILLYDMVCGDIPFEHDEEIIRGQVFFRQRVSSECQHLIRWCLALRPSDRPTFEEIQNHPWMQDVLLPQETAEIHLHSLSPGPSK
Chain of Tyrosine-protein kinase ABL1 (P00519 whole entry, the tested form may be a part): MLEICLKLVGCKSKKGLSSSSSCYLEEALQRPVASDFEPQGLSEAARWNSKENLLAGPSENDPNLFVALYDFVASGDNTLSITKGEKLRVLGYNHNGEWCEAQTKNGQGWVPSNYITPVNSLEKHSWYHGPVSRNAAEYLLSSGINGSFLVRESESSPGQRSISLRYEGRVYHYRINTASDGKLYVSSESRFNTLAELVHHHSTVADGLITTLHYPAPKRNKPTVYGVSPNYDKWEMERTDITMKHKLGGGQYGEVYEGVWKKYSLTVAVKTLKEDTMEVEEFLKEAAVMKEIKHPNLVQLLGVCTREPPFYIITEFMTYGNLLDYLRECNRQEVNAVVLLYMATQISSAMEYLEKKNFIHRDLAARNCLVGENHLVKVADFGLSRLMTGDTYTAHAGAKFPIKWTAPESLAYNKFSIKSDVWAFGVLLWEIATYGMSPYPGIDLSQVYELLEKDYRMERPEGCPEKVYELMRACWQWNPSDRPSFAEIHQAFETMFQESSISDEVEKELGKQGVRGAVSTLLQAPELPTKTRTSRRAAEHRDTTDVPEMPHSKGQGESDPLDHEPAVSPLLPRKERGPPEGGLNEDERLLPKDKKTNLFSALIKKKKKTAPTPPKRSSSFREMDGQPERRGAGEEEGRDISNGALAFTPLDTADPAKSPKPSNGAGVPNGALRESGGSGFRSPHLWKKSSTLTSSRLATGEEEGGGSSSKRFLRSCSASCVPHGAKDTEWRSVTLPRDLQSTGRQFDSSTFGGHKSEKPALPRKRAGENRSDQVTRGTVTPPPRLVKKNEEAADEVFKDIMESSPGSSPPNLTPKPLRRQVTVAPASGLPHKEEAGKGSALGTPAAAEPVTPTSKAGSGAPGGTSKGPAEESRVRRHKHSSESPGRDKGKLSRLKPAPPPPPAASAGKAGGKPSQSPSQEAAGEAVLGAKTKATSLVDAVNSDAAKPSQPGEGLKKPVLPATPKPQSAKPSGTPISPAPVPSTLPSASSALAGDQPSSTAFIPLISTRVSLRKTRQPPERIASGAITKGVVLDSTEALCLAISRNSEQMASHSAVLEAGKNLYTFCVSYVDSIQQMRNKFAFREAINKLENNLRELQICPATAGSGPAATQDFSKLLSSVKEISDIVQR
Chain of Dual specificity protein kinase CLK1 (P22518 whole entry, the tested form may be a part): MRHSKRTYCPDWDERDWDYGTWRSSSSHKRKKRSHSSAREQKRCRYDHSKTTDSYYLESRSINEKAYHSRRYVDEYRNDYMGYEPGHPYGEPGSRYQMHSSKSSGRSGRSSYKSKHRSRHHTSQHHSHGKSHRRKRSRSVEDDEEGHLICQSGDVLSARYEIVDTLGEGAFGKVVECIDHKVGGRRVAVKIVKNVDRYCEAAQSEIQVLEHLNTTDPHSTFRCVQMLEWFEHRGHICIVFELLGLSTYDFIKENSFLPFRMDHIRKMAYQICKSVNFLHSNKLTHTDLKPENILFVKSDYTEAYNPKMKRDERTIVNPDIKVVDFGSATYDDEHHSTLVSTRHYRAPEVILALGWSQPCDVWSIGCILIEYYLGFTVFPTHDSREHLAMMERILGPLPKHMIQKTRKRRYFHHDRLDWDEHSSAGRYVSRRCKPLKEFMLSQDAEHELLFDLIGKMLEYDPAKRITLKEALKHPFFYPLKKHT

For orientation: IC50 means the concentration at which inhibition is half-maximal. With `CCCCNc1nc2ccc([N+](=O)[O-])cc2[nH]1`, the figures for the Activity in data set [1], in data set [6] and in data set [16] were 56.9%, “Non-Toxic” and “Non-Toxic”, respectively. Besides, the IC50 is 12.1 µM in data set [2]; > 10 µM in data set [4]; > 10 µM in data set [5]; > 10 µM in [7]; 1.8 µM in data set [8]; > 10 µM in [9]. Further, the IC50 in [10] was > 10 µM; in data set [11], 0.8 µM; in data set [12] it was > 10 µM; in [13], > 10 µM; in [14], 0.48 µM. Moreover, the inhibition result in [3] and in data set [15] was “Dose-dependent effect” in each case.

In the case of `CCCCNc1nc2cc([N+](=O)[O-])ccc2s1`, the Activity was 56.1% in [1], “Non-Toxic” in data set [6] and “Non-Toxic” in data set [16]. Moreover, the IC50 is 2.89 µM in [2]; > 10 µM in data set [4]; > 10 µM in data set [5]; > 10 µM in data set [7]; 2.21 µM in data set [8]; > 10 µM in data set [9]. For the same molecule, the IC50 in data set [10], in data set [11], in data set [12], in data set [13] and in data set [14] was > 10 µM each time. Further, the inhibition result in [3] and in data set [15] was “Dose-dependent effect” in each case.
